# Laboratory results taken from ChEMBL document CHEMBL5316292 (J Med Chem, 2023).
# pEC50, pIC50, pKd: −log10 of the molar value. Calls of active or inactive are those of the source. The calls are words filed in the database; no cut-off is given here.
# What was measured:
# [1] = target: T1, Bromodomain-containing protein 4 (Homo sapiens, UniProt O60885); test: Induction of BRD4 degradation in human MDA-MB-231 cells assessed as decrease in BET half life at 10 uM incubated for 8 hrs in presence of cycloheximide by immunoblotting analysis; format: cell-based
# How it was run: (§1)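 MDA-MB-231 time-course. Cells given 50 µg/mL cycloheximide plus DMSO, or 50 µg/mL cycloheximide plus 10 µM compound. RIPA lysates immunoblotted for BRD2, BRD3 and BRD4 with GAPDH as control.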
# [2] = target: T2, Bromodomain-containing protein 3 (Homo sapiens, UniProt Q15059); test: Induction of BRD3 degradation in human MDA-MB-231 cells at 0.025 to 2.5 uM incubated for 24 hrs by qRT-PCR analysis; format: cell-based; settings: dose 0.025-2.5 µM
# How it was run: (§2)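 MDA-MB-231 cells treated for 24 h at doses rising tenfold from 25 nM to 2.5 µM. Gene expression measured by qRT-PCR. SEM, n = 3.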
# Target sequence in this assay (Q15059 2-726 limits assumed): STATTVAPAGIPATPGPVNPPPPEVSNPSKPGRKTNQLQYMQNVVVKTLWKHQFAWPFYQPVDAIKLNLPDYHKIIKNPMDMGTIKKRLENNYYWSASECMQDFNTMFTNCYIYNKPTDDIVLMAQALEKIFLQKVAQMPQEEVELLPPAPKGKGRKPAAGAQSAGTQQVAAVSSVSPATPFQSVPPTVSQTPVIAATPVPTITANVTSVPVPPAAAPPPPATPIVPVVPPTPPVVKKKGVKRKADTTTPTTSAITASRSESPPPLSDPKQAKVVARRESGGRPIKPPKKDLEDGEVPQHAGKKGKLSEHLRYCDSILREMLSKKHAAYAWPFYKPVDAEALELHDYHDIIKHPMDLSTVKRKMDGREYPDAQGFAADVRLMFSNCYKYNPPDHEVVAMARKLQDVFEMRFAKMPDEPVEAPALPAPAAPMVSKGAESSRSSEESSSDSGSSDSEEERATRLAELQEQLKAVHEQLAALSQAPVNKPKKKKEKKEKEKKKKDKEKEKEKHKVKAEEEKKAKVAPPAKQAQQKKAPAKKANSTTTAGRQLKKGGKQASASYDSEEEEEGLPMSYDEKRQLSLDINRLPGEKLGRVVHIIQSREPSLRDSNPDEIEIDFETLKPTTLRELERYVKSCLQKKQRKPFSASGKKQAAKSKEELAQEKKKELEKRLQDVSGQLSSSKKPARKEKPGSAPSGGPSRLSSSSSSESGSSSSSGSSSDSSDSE
# [3] = target: T2, Bromodomain-containing protein 3; test: Induction of BRD3 degradation in human MDA-MB-231 cells incubated for 16 hrs by immunoblotting analysis; format: cell-based
# How it was run: (§3)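 MDA-MB-231 or PC-3 cells at 50% confluence in DMEM/10% FBS/pen-strep, treated 16 h with doses falling tenfold from 10 µM to 1 nM. RIPA lysates immunoblotted for BRD2, BRD3 and BRD4 with GAPDH as control. DC50 derived from band densitometry. SEM, n = 2.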
# [4] = target: T1, Bromodomain-containing protein 4; settings: dose 50.0 µM
# [5] = target: T2, Bromodomain-containing protein 3; test: Binding affinity to 6His-tagged BRD3-BD2 (unknown origin) by MST assay
# How it was run: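 His6-tagged BD (80 nM) after size-exclusion, labelled 1:1 with 10 nM Red-tris-NTA in PBST (0.05% Tween-20) for 30 min at room temperature, then centrifuged. Mixed with an equal volume of serially diluted compound. Thermophoresis read at 40% LED/MST power. Triplicate data curve-fitted, error as SEM.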
# Target sequence in this assay (Q15059 whole entry): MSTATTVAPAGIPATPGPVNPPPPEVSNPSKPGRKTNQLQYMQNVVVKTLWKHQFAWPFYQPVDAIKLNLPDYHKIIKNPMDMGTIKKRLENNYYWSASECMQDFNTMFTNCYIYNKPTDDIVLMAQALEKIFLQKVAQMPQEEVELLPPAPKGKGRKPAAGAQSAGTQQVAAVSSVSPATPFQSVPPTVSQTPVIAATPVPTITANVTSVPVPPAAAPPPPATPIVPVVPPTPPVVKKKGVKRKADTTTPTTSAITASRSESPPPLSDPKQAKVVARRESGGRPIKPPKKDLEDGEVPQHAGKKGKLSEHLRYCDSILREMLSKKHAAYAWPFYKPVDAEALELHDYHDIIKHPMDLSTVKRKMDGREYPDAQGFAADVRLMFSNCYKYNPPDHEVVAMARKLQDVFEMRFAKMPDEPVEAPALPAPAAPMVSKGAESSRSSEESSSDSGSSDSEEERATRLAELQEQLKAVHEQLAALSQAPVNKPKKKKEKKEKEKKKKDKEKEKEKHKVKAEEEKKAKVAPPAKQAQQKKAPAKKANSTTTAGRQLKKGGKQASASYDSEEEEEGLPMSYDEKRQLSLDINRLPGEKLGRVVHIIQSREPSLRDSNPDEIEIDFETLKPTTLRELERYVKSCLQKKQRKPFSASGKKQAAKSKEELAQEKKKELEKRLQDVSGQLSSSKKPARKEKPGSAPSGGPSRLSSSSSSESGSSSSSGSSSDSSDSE
# VCaP [6] = test: Downregulation of TMPRSS2 gene levels in human VCaP cells incubated for 24 hrs by qRT-PCR analysis; format: functional, cell-based; settings: dose 25-2500 nM
# How it was run: (§4)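 VCaP cells grown to 50% confluence, then treated with compound or DMSO (Methods state 16 h, legend states 24 h). Total RNA isolated, cDNA made from 1 µg RNA, SYBR Green qPCR run in triplicate. Expression by ΔΔCt, normalised to GAPDH. Three independent experiments, SEM.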
# [7] = target: T3, Bromodomain-containing protein 2 (Homo sapiens, UniProt P25440); test: Induction of BRD2 degradation in human MDA-MB-231 cells assessed as decrease in BET half life at 10 uM incubated for 8 hrs in presence of cycloheximide by immunoblotting analysis; format: cell-based; how it was run: as §1
# Target sequence in this assay (P25440 whole entry, looked up): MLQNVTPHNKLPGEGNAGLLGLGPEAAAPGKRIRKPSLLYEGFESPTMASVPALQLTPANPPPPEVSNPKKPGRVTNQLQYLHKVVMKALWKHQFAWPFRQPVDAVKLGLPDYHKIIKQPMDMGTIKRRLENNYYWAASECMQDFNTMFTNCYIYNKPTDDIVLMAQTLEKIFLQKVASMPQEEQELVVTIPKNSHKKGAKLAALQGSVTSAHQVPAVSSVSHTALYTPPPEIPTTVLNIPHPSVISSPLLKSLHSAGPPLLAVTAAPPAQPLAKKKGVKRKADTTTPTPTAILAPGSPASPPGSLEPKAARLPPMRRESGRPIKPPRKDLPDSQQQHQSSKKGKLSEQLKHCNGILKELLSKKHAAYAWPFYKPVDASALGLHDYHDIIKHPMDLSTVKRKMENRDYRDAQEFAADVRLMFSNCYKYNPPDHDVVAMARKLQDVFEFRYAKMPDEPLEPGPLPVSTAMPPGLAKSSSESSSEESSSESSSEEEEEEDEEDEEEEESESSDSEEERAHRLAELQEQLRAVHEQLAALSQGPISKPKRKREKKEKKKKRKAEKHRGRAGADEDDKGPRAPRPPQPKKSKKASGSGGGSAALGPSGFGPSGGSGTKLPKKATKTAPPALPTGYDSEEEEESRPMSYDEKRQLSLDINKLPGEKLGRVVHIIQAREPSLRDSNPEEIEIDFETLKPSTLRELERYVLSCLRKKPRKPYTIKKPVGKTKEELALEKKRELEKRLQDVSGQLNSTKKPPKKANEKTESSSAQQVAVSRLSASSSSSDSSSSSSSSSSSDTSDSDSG
# [8] = target: T2, Bromodomain-containing protein 3; test: Induction of BRD3 degradation in human MDA-MB-231 cells at 10 uM incubated for 8 hrs in presence of MG132 by immunoblotting analysis; format: cell-based
# Target sequence in this assay (Q15059 2-726 limits assumed): as the sequence (Q15059 2-726 limits assumed) above
# VCaP [9] = test: Downregulation of AR […] expression in human VCaP cells incubated for 24 hrs by qRT-PCR analysis; format: functional, cell-based; settings: dose 25-2500 nM; how it was run: as §4
# [10] = target: T2, Bromodomain-containing protein 3; test: Binding affinity to human partial length BRD3 BD1 (P24 to E144 residues) expressed in bacterial expression system using H4K5acIC8acK12acK16ac-biotinylated peptide as substrate preincubated for 30 mins followed by substrate addition by AlphaScreen assay
# How it was run: (§5)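 AlphaScreen. Biotinylated H4K5acK8acK12acK16ac peptide added at equal concentration to protein for 30 min. Donor and acceptor beads (25 µg/mL each) added, ≥1 h in the dark. Triplicate, curve-fitted, SEM.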
# Target sequence in this assay (Q15059 whole entry): as the sequence (Q15059 whole entry) above
# [11] = target: T1, Bromodomain-containing protein 4; test: Induction of BRD4 degradation in human MDA-MB-231 cells at 10 uM by immunoblotting analysis; format: cell-based; settings: time 8.0 hrs
# [12] = target: T4, Bromodomain testis-specific protein (Homo sapiens, UniProt Q58F21); test: Binding affinity to human partial length BRDT BD1 (N21 to E137 residues) expressed in bacterial expression system using H4K5acIC8acK12acK16ac-biotinylated peptide as substrate preincubated for 30 mins followed by substrate addition by AlphaScreen assay; how it was run: as §5
# LNCaP = test: Antiproliferative activity against androgen-sensitive human LNCaP cells assessed as reduction in cell viability measured after 72 hrs by MTS assay; format: functional, cell-based
# How it was run: (§6)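 MTS viability assay run in triplicate wells. Serial dilutions in DMSO were given, with DMSO as negative control and doxorubicin as positive control, and incubated 72 h. MTS reagent was added for 2 h and absorbance read at 490 nm. % cytotoxicity = (A_medium − A_treatment)/A_medium × 100. EC50 ± SD was taken from dose-response curves of at least three independent experiments.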
# [13] = target: T1, Bromodomain-containing protein 4; test: Induction of BRD4 degradation in human MDA-MB-231 cells at 0.025 to 2.5 uM incubated for 24 hrs by qRT-PCR analysis; format: cell-based; settings: dose 0.025-2.5 µM; how it was run: as §2
# [14] = Cytotoxicity against HFF cells assessed as reduction in cell viability measured after 72 hrs by MTS assay; format: toxicity, cell-based; settings: human; how it was run: as §6
# [15] = target: T1, Bromodomain-containing protein 4; test: Induction of BRD4 degradation in human MDA-MB-231 cells incubated for 16 hrs by immunoblotting analysis; format: cell-based; how it was run: as §3
# [16] = target: T2, Bromodomain-containing protein 3; test: Induction of BRD3 degradation in human PC-3 cells incubated for 16 hrs by immunoblotting analysis; format: cell-based; how it was run: as §3
# [17] = target: T4, Bromodomain testis-specific protein; test: Binding affinity to human partial length BRDT BD2 (K250 to E382 residues) expressed in bacterial expression system assessed as change in melting temperature at 50 uM at 20 to 85 degreeC by SYPRO orange staining based thermal shift assay
# How it was run: (§7)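 DSF thermal shift. 10 µM BD in 50 mM HEPES, 500 mM NaCl pH 7.5, with 50 µM compound or DMSO-matched control and 1:1000 Sypro Orange (ex 465/em 590 nm). Ramp 20–85 °C at 0.03 °C/s. Tm taken as the midpoint between fluorescence max and min. At least three independent experiments, SEM in °C.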
# [18] = Antiproliferative activity against human Androgen-resistant 22Rv1 cells assessed as reduction in cell viability measured after 72 hrs by MTS assay; format: functional, cell-based; settings: 22Rv1, 72 h; how it was run: as §6
# [19] = target: T4, Bromodomain testis-specific protein; test: Binding affinity to human partial length BRDT BD1 (N21 to E137 residues) expressed in bacterial expression system assessed as change in melting temperature at 50 uM at 20 to 85 degreeC by SYPRO orange staining based thermal shift assay; how it was run: as §7
# [20] = target: T3, Bromodomain-containing protein 2; test: Induction of BRD2 degradation in human PC-3 cells incubated for 16 hrs by immunoblotting analysis; format: cell-based; how it was run: as §3
# Target sequence in this assay (P25440 whole entry): as the sequence (P25440 whole entry, looked up) above
# [21] = target: T1, Bromodomain-containing protein 4; test: Binding affinity to human partial length BRD4 BD1 (N44 to E168 residues) expressed in bacterial expression system using H4K5acIC8acK12acK16ac-biotinylated peptide as substrate preincubated for 30 mins followed by substrate addition by AlphaScreen assay
# [22] = Induction of degradation in human PC-3 cells incubated for 16 hrs by immunoblotting analysis
# [23] = target: T1, Bromodomain-containing protein 4; test: Induction of BRD4 degradation in human MDA-MB-231 cells at 10 uM incubated for 8 hrs in presence of MG132 by immunoblotting analysis; format: cell-based
smiles,measurement,setting,value
CC(=O)OC[C@]12CC[C@H]3[C@@H](C[C@H]4O[C@]45CC=CC(=O)[C@]35C)[C@]1(O)CC[C@@]2(O)[C@@](C)(O)[C@H]1CC(C)=C(C)C(=O)O1,Activity,[1],Active
same,Activity,[2],inactive
same,Activity,[3],Dose-Dependent Effect
same,DC50,[3],23.9 nM
same,ΔTm,[4],7.33 °C
same,pKd,[5],6.83
same,Activity,VCaP [6],Dose-Dependent Effect
same,Activity,[7],Active
same,Activity,[8],inactive
same,Activity,VCaP [9],Dose-Dependent Effect
same,pIC50,[10],8.15
same,Activity,[11],Active
same,pIC50,[12],6.39
same,pEC50,LNCaP,7.67
same,Activity,[13],inactive
same,EC50 at 72 h,[14],> 2000 nM
same,Activity,[15],Dose-Dependent Effect
same,DC50,[15],41.6 nM
same,Activity,[16],Dose-Dependent Effect
same,DC50,[16],7290 nM
same,ΔTm,[17],7.58 °C
same,pEC50,[18],7.52
same,ΔTm,[19],9.57 °C
same,DC50,[20],> 10000 nM
same,pIC50,[21],7.75
same,Activity,[22],Dose-Dependent Effect
same,Activity,[23],inactive
